Tests used:
Format in all cases: ADME, organism-based
[1] = Elimination half life in Sprague-Dawley rat at 5 mg/kg, iv by LC-MS/MS analysis; parameters: dose 5 mg/kg, route intravenous; details: in vivo, read-out: beta t1/2 (converted)
In short: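 Male Sprague-Dawley rats received a single IV dose of either 10 mg/kg parent drug (n = 6) or 5 mg/kg homodisulfide (n = 5), in 50 mM HEPES-buffered saline, pH 7.4. Blood was collected into NEM-containing heparinized tubes for up to 7 days. Parent drug and homodisulfide in plasma were quantified by LC-MS/MS. Terminal t1/2β was calculated as 0.693/λz.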

[2] = Tmax in Sprague-Dawley rat at 5 mg/kg, iv by LC-MS/MS analysis; parameters: dose 5 mg/kg, route intravenous; details: in vivo
[3] = Volume of distribution in Sprague-Dawley rat at 5 mg/kg, iv by LC-MS/MS analysis; parameters: dose 5 mg/kg, route intravenous; details: in vivo
[4] = AUC(0 to last) in Sprague-Dawley rat at 5 mg/kg, iv by LC-MS/MS analysis; parameters: time 0 - last, dose 5 mg/kg, route intravenous; details: plasma
In short: (§1)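 Male Sprague-Dawley rats (n = 5) given the homodisulfide intravenously at 5 mg/kg. Blood collected up to 7 days into heparin/NEM tubes. Plasma analyzed by LC-MS/MS for both monomer and dimer. Noncompartmental AUC, Cl and Vd calculated. Mean ± S.D.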

[5] = AUC(0 to infinity) in Sprague-Dawley rat at 5 mg/kg, iv by LC-MS/MS analysis; parameters: dose 5 mg/kg, route intravenous, time infinity; details: plasma; in short: as §1
[6] = Cmax in Sprague-Dawley rat at 5 mg/kg, iv by LC-MS/MS analysis; parameters: dose 5 mg/kg, route intravenous; details: in vivo; in short: as §1
[7] = Clearance in Sprague-Dawley rat at 5 mg/kg, iv by LC-MS/MS analysis; parameters: dose 5 mg/kg, route intravenous; details: in vivo; in short: as §1

- half-life [1]: 101 h
- Tmax [2]: 6.6 min
- Vd [3]: 209 L/kg
- AUC(0-t) [4]: 2490 µg·h/mL
- AUC(0-inf) [5]: 3540 µg·h/mL
- Cmax [6]: 104 µg/mL
- clearance [7]: 1.5 mL/h/kg
SMILES: O=C(O)c1cccc(-c2cccc(CCSSCCc3cccc(-c4cccc(C(=O)O)c4)c3C(=O)O)c2C(=O)O)c1

From ChEMBL document CHEMBL3526151, “Reversible disulfide formation of the glutamate carboxypeptidase II inhibitor E2072 results in prolonged systemic exposures in vivo” (Drug Metab Dispos, 2012)
